# Experimental data collected from several papers.
# Each line is one published result; the experiments were not run side by side.
# KIT D816V: Mast/stem cell growth factor receptor Kit (KIT, Homo sapiens, UniProt P10721, D816V)
# KIT V559D/V654A: Mast/stem cell growth factor receptor Kit (KIT, Homo sapiens, UniProt P10721, V559D/V654A)
# KIT: Mast/stem cell growth factor receptor Kit (KIT, Homo sapiens, UniProt P10721)
# KIT autoinhibited: Mast/stem cell growth factor receptor Kit, autoinhibited (KIT, Homo sapiens, UniProt P10721)
# KIT T670I/V559D: Mast/stem cell growth factor receptor Kit (KIT, Homo sapiens, UniProt P10721, T670I/V559D)
# KIT V559D: Mast/stem cell growth factor receptor Kit (KIT, Homo sapiens, UniProt P10721, V559D)
# KIT L576P: Mast/stem cell growth factor receptor Kit (KIT, Homo sapiens, UniProt P10721, L576P)
# KIT A829P: Mast/stem cell growth factor receptor Kit (KIT, Homo sapiens, UniProt P10721, A829P)
# KIT D816H: Mast/stem cell growth factor receptor Kit (KIT, Homo sapiens, UniProt P10721, D816H)
SMILES,target,test,conditions,remaining binding [%]
CCN1CCN(Cc2ccc(C(=O)Nc3ccc(C)c(Oc4ccc5c(c4)CC(=O)N5)c3)cc2C(F)(F)F)CC1,KIT D816V,"binding, competition with immobilised ligand",1 µM,81
CC1CCCN1c1nccc(-c2cnn3ncccc23)n1 (stereo not drawn),KIT V559D/V654A,binding,1 µM,100
C[C@@H]1CN(c2ccc3ncc(-c4ccc5[nH]nc(C6CC6)c5c4)n3n2)C[C@H](C)O1,KIT,"binding, competition with immobilised ligand",0.5 µM,50
O=C(NCCCN1CCOCC1)c1ccc(Nc2ncc(Cl)c(-c3ccc(Cl)s3)n2)cc1,KIT V559D/V654A,"binding, competition with immobilised ligand",1 µM,9.9
O=C(NCc1ncc(C(F)(F)F)cc1Cl)c1ccc2c(c1)C1(CCS(=O)(=O)CC1)[C@H](C1CC1)N2S(=O)(=O)c1ccc(F)cc1,KIT,"cell-free assay, competition with immobilised ligand",1 µM,100
N#Cc1ccccc1CSc1nnc2c(n1)[nH]c1ccccc12,KIT D816V,"binding, competition with immobilised ligand",10 µM,75
O=C(c1ccc(Nc2nccc(-c3cc4ccccc4s3)n2)cc1)N1CCC(N2CCCC2)CC1,KIT D816V,"binding, competition with immobilised ligand",1 µM,15
CNC(=O)[C@@H]1CC[C@@H](n2c(-c3ccc4cnccc4c3)nc3ccc(C(=O)NCc4cccc(C(N)=O)c4)cc32)C1,KIT autoinhibited,"binding, competition with immobilised ligand",1 µM,100
O=C(Nc1cccnn1)N1CC(C/C=C/c2cncc(Oc3ccc(C(F)(F)F)cn3)n2)C1,KIT V559D/V654A,"cell-free assay, competition with immobilised ligand",1 µM,100
O=C(c1ccc(Nc2ncc(Cl)c(-c3cc4ccccc4s3)n2)cc1)N1CCC(N2CCCC2)CC1,KIT V559D/V654A,"binding, competition with immobilised ligand",1 µM,50
O=C(Nc1c[nH]nc1C(=O)NC1CCNCC1)c1cc(F)cc(F)c1,KIT T670I/V559D,"binding, competition with immobilised ligand",1 µM,100
O=C(Nc1cccnn1)N1CCC(=Cc2cccc(Oc3ccc(C(F)(F)F)cn3)c2)CC1,KIT T670I/V559D,"cell-free assay, competition with immobilised ligand",1 µM,96
N[C@@H]1CCN(c2nccc(-c3cnn4ncccc34)n2)C1,KIT V559D,binding,1 µM,100
C[C@@H](c1ccc(-n2cnc3c(N)ncnc32)cc1)N1CCc2nn(C)c(Cc3ccccc3)c2C1=O,KIT D816V,"binding, competition with immobilised ligand",0.1 µM,99
CN(C)c1nccc(-c2cnc3ncccn23)n1,KIT V559D/V654A,binding,1 µM,100
CN1CCN(c2ccc(Nc3nccc(-c4cccc([N+](=O)[O-])c4)n3)cc2C(F)(F)F)CC1,KIT V559D/V654A,binding,10 µM,0
c1cnn2ncc(-c3ccnc(N4CCC45COC5)n3)c2c1,KIT V559D,binding,1 µM,78
Cc1cnc(Nc2ccc(C(=O)N3CCC(N4CCCC4)CC3)cc2)nc1-c1cc2ccccc2s1,KIT T670I/V559D,"binding, competition with immobilised ligand",1 µM,10
O=C(O)[C@H]1[C@H](Cn2nnc3ccccc3c2=O)CC[C@@H]1C(=O)c1ccc(OCCC2CCOCC2)cc1,KIT L576P,"cell-free assay, competition with immobilised ligand",1 µM,96
O=C(c1ccc(Nc2ncc(Cl)c(-c3ccc(Cl)s3)n2)cc1)N1CCC(N2CCCC2)CC1,KIT A829P,"binding, competition with immobilised ligand",1 µM,4.3
F[C@@H]1CCN(c2nccc(-c3cnn4ncccc34)n2)C1,KIT L576P,binding,1 µM,92
COc1cnc(Nc2cccc(S(N)(=O)=O)c2)nc1N1CCN(c2ccccc2)C(=O)C1,KIT D816H,"binding, competition with immobilised ligand",1 µM,55
O=C(NCCCN1CCOCC1)c1ccc(Nc2nccc(-c3cc4ccccc4s3)n2)cc1,KIT V559D,"binding, competition with immobilised ligand",1 µM,26
Cc1cnn2ncc(-c3ccnc(N(C)C)n3)c2c1,KIT D816V,binding,1 µM,100
COc1ncc2cc3ccccc3nc2c1C#N,KIT A829P,"cell-free assay, competition with immobilised ligand",5 µM,100
COc1cnc(Nc2cccc(S(N)(=O)=O)c2)nc1N1CCN(c2ccccc2)CC1,KIT V559D,"binding, competition with immobilised ligand",1 µM,94
CN1CCN(c2ccc(Nc3nccc(-c4ccccc4)n3)cc2C(F)(F)F)CC1,KIT D816H,binding,10 µM,17
CN1CCN(c2cnc3c(C4CCN(C(=O)c5ccc(OC(F)(F)F)cc5N)CC4)ncnc3c2)CC1,KIT autoinhibited,"cell-free assay, competition with immobilised ligand",1 µM,85
C=CC(=O)N1CCC(C(=O)NCC(=O)N2CCN(c3nc(-c4cnc(N)nc4C(F)F)nc(N4CCOCC4)n3)CC2)CC1,KIT D816V,"binding, competition with immobilised ligand",1 µM,79
COc1ccc2c(O[C@@H]3C[C@H]4C(=O)N[C@]5(C(=O)O)CC5/C=C\CCCCC[C@H](NC(=O)OC5CCCC5)C(=O)N4C3)cc(-c3csc(NC(=O)C(C)C)n3)nc2c1C (stereo partly drawn),KIT T670I/V559D,"cell-free assay, competition with immobilised ligand",1 µM,76
c1cncc(-c2cccc(Nc3nccc(NC4CCCCC4)n3)c2)c1,KIT L576P,"binding, competition with immobilised ligand",10 µM,0
C[C@H]1CCN(c2nccc(-c3cnn4ncccc34)n2)C1,KIT A829P,binding,1 µM,83
CC(=O)N1CCC(c2ccc(C(=O)NC3=NCCN3)cc2C(F)(F)F)CC1,KIT D816V,"cell-free assay, competition with immobilised ligand",1 µM,91
Nc1ncc2c(n1)-c1c([nH]c3ccc(C#CC4CC4)cc13)CCCC2,KIT V559D,"binding, competition with immobilised ligand",1 µM,100
O=C(NCC1CCOCC1)c1n[nH]cc1NC(=O)c1c(F)cccc1F,KIT D816V,"binding, competition with immobilised ligand",1 µM,100
CN(C)C(=O)Cn1cc(-c2nc(C3(c4ccc(-c5cnc(N)nc5)cc4)CC3)no2)cn1,KIT,"cell-free assay, competition with immobilised ligand",1 µM,93
